Consider 21 compounds from ChEMBL document CHEMBL1795282, “Synthesis, biological evaluation, and docking studies of gigantol analogs as calmodulin inhibitors” (Eur J Med Chem, 2011).

Broadly, the IC50 is the concentration that inhibits the measured activity by half. In general, Km refers to the concentration of substrate that gives half-maximal velocity.

Assay [1] concerns the target Calmodulin-1 (Homo sapiens, UniProt P0DP23). Description: Inhibition of Calmodulin-dependent PDE1 activity assessed as inorganic phosphate release after 30 min.
The species entered for assay [2] is Homo sapiens. Description: Binding affinity to human Calmodulin M124C mutant assessed as extrinsic fluorescence quenching in phosphate buffer at pH 5.1 by mBBr fluorescence assay. The gist of the method:
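Ca²⁺–hCaM M124C–mBBr biosensor at 5 μM in 100 mM phosphate buffer, pH 5.1, with 10 mM CaCl₂, stirred at 37 °C and titrated with ligand. Excitation was at 381 nm, with emission scanned from 400 to 550 nm. Fractional saturation was taken as y = (F − F₀)/(F∞ − F₀) at 470 nm versus ligand concentration. Apparent constant Km, Emax and Hill coefficient came from a Hill-equation fit.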

Activity calls are given as the source filed them. The calls are words filed in the database; no cut-off is given here.

As for `COc1ccc(CCCc2ccc(O)cc2)cc1`, the IC50 in assay [1] is 62.7 µM. In addition, the Km in assay [2] is 8.7 µM.
Consider `c1ccc(Cc2ccccc2)cc1` [DIPHENYLMETHANE], for which, in assay [1], the IC50 worked out at 15 µM. Further, in assay [2], the result was inactive.
In the case of `COc1cc(O)cc(CCc2ccc(O)c(OC)c2)c1` [GIGANTOL], the IC50 in assay [1] was determined as 114 µM. Moreover, the Km in assay [2] is 60.8 µM.
The matching figures for `COc1cc(Cc2cccc(OC)c2O)cc(OC)c1`: 56.1 µM and 33.8 µM.
In the same order, the values of `Oc1cccc(CCc2ccc3c(c2)OCO3)c1` are 75.9 µM and 63.8 µM.
In the same order, the values of `COc1ccc(CCc2cc(O)cc(OC)c2)cc1` are 9.38 µM and 80 µM.
On to `COc1cc(O)cc(CCc2ccc3c(c2)OCO3)c1`, for which the IC50 in assay [1] came out at 31.3 µM. Also, in assay [2], the Km is 45.5 µM.
As to `c1ccc(COc2ccccc2)cc1`, in assay [1], the inhibition result was “inactive”. In addition, the outcome in assay [2] was inactive.
`COc1ccc(CCc2cc(OC)cc(OC)c2)cc1`: in assay [1], the IC50 stood at 146 µM. Moreover, the Km in assay [2] amounted to 21.8 µM.
The matching figures for `COc1cc(O)cc(C(=O)/C=C/c2ccc(OC)c(O)c2)c1`: 37.7 µM and 3.89 µM.
In the same order, the values of `COc1cc(O)cc(CCc2ccc(N(C)C)cc2)c1` are 30.1 µM and 12 µM.
For `COc1ccc(/C=C/C(=O)c2ccc(O)cc2)cc1`, the half-inhibitory concentration (IC50) in assay [1] was determined as 22.5 µM. Besides, the Km in assay [2] stood at 10.3 µM.
The matching figures for `COc1cc(Cc2ccc(O)c(OC)c2)cc(OC)c1`: 54.7 µM and 33.1 µM.
The matching figures for `COc1cc(O)cc(C(=O)/C=C/c2ccc(O)c(OC)c2)c1`: 57.3 µM and 5.31 µM.
In the same order, the values of `COc1cc(O)cc(CCCc2ccc(O)c(OC)c2)c1` are 32.5 µM and 54.3 µM.
Take `Oc1cccc(CCCc2ccc3c(c2)OCO3)c1`: the IC50 in assay [1] is 22.9 µM. In addition, the Km in assay [2] was 14.2 µM.
Consider `COc1cc(CCc2ccc(N(C)C)cc2)cc(OC)c1`, for which, in assay [1], the IC50 was determined as 36.3 µM. In assay [2], the Km came out at 10 µM.
The matching figures for `CCOc1ccc(CCc2cc(OC)cc(OC)c2)cc1OC`: 18.4 µM and 9.88 µM.
In the same order, the values of `CCOc1ccc(CCc2cccc(O)c2)cc1OC` are 46.1 µM and 58.1 µM.
For the compound `CCOc1ccc(CCc2cc(O)cc(OC)c2)cc1OC`, the IC50 in assay [1] was 54.7 µM. Moreover, the Km in assay [2] is 25.3 µM.
As to `c1ccc(CCc2ccccc2)cc1`, in assay [1], the inhibition entry is “inactive”. Moreover, in assay [2], the outcome was inactive.
